Measured values published in ChEMBL document CHEMBL1933024, “In vitro antibacterial activity of sphaeropsidins and chemical derivatives toward Xanthomonas oryzae pv. oryzae, the causal agent of rice bacterial blight” (2011).
Activity calls are given as the source filed them. No cut-off for these calls is given here.

Assays:
Assay type in all cases: functional
Burkholderia glumae = assay: Antibacterial activity against Burkholderia glumae AU6208 assessed as growth inhibition at 25 to 100 ug measured after 1 to 2 days
Outline: (§1)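 Agar well diffusion. Each pathogen culture was mixed with top agar (PSA, KB or LB; 0.75% w/v agar) at 45 °C, 50 µL culture per 10 mL, and poured over LB plates bearing wells. Compound (25 or 100 µg in 50 µL DMSO) was added to the wells; 50 µL DMSO served as negative control. Plates were incubated at 30 °C for 1–2 days. The inhibition zone was measured in mm, including the 4 mm well. Three repeats, SD.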

[1] = test system: Xanthomonas oryzae pv. oryzae; assay: Antibacterial activity against Xanthomonas oryzae pv. oryzae XKK.12 assessed as growth inhibition at 6 X 10^-3 M measured after 1 to 2 days; settings: for zone of inhibition at 6000 µM: read-out: IZ; outline: as §1
Pseudomonas fuscovaginae = assay: Antibacterial activity against Pseudomonas fuscovaginae UPB0736 assessed as growth inhibition at 25 to 100 ug measured after 1 to 2 days; outline: as §1
[2] = test system: Xanthomonas oryzae pv. oryzae; assay: Bacteriostatic activity against Xanthomonas oryzae pv. oryzae XKK.12 assessed as growth inhibition at 0.5 to 1.5 X 10^-4 M measured after 1 to 2 days
[3] = test system: Xanthomonas oryzae pv. oryzae; assay: Antibacterial activity against Xanthomonas oryzae pv. oryzae XKK.12 assessed as growth inhibition at 1.5 X 10^-3 M measured after 1 to 2 days; outline: as §1
[4] = test system: Xanthomonas oryzae pv. oryzae; assay: Antibacterial activity against Xanthomonas oryzae pv. oryzae XKK.12 assessed as growth inhibition at 5.2 X 10^-3 M measured after 1 to 2 days; outline: as §1
[5] = test system: Xanthomonas oryzae pv. oryzae; assay: Antibacterial activity against Xanthomonas oryzae pv. oryzae XKK.12 assessed as growth inhibition at 1.3 X 10^-3 M measured after 1 to 2 days; outline: as §1
[6] = test system: Xanthomonas oryzae pv. oryzae; assay: Antibacterial activity against Xanthomonas oryzae pv. oryzae XKK.12 assessed as growth inhibition at 5.7 X 10^-3 M measured after 1 to 2 days; settings: read-out: IZ; outline: as §1
[7] = test system: Xanthomonas oryzae pv. oryzae; assay: Antibacterial activity against Xanthomonas oryzae pv. oryzae XKK.12 assessed as growth inhibition at 1.0 X 10^-3 M measured after 1 to 2 days; outline: as §1
[8] = test system: Xanthomonas oryzae pv. oryzae; assay: Antibacterial activity against Xanthomonas oryzae pv. oryzae XKK.12 assessed as growth inhibition at 4 X 10^-3 M measured after 1 to 2 days; outline: as §1
[9] = test system: Xanthomonas oryzae pv. oryzae; assay: Antibacterial activity against Xanthomonas oryzae pv. oryzae XKK.12 assessed as growth inhibition at 6 X 10^-3 measured after 1 to 2 days relative to ampicillin
[10] = test system: Xanthomonas oryzae pv. oryzae; assay: Antibacterial activity against Xanthomonas oryzae pv. oryzae XKK.12 assessed as growth inhibition at 1.4 X 10^-3 M measured after 1 to 2 days; outline: as §1
[11] = test system: Xanthomonas oryzae pv. oryzae; assay: Antibacterial activity against Xanthomonas oryzae pv. oryzae XKK.12 assessed as growth inhibition at 5.6 X 10^-3 M measured after 1 to 2 days; outline: as §1
[12] = test system: Xanthomonas oryzae pv. oryzae; assay: Bactericidal activity against Xanthomonas oryzae pv. oryzae XKK.12 assessed as growth inhibition at 0.5 to 1.5 X 10^-4 M measured after 6 to 24 hrs
[13] = test system: Xanthomonas oryzae pv. oryzae; assay: Antibacterial activity against Xanthomonas oryzae pv. oryzae XKK.12 assessed as growth inhibition at 5.2 X 10^-3 measured after 1 to 2 days relative to ampicillin
[14] = test system: Xanthomonas oryzae pv. oryzae; assay: Bactericidal activity against Xanthomonas oryzae pv. oryzae XKK.12 assessed as decrease in survival rate at 0.5 to 1.5 X 10^-4 M measured after 6 to 24 hrs
[15] = test system: Xanthomonas oryzae pv. oryzae; assay: Antibacterial activity against Xanthomonas oryzae pv. oryzae XKK.12 assessed as growth inhibition at 25 to 100 ug measured after 1 to 2 days; outline: as §1
[16] = test system: Xanthomonas oryzae pv. oryzae; assay: Antibacterial activity against Xanthomonas oryzae pv. oryzae XKK.12 assessed as growth inhibition at 2 X 10^-3 M measured after 1 to 2 days; settings: read-out: IZ; outline: as §1
[17] = test system: Xanthomonas oryzae pv. oryzae; assay: Antibacterial activity against Xanthomonas oryzae pv. oryzae XKK.12 assessed as growth inhibition at 2 X 10^-3 measured after 1 to 2 days relative to ampicillin
[18] = test system: Xanthomonas oryzae pv. oryzae; assay: Antibacterial activity against Xanthomonas oryzae pv. oryzae XKK.12 assessed as growth inhibition at 0.5 X 10^-3 M measured after 1 to 2 days; outline: as §1

In the case of `CC[C@]1(C)C=C2[C@@H](O)[C@@]3(O)OC(=O)[C@@]4(CCCC(C)(C)[C@H]34)[C@@]2(O)CC1`, the Activity (Burkholderia glumae) is reported as “inactive”, the zone of inhibition at 6000 µM [1] is reported as 8.9 mm and the Activity (Pseudomonas fuscovaginae) is reported as “inactive”. The Activity [2] was “inactive” and the “inhibition zone (IZ)” value [3] was “inactive”.
In the case of `C=C[C@]1(C)C=C2C3(CO3)C(=O)[C@H]3C(C)(C)CCC[C@]3(C(=O)OC)[C@@]2(O)CC1` (some centres undefined), the Activity (Burkholderia glumae) is reported as “inactive”, the Activity (Pseudomonas fuscovaginae) is reported as “inactive” and the “inhibition zone (IZ)” value [4] is reported as “inactive”. For the same molecule, the “inhibition zone (IZ)” value [5] was “inactive”.
With `C=C[C@]1(C)C=C2[C@@H](O)[C@@]3(O)OC(=O)[C@@]4(CCCC(C)(C)[C@H]34)[C@@]2(O)CC1` the Activity (Burkholderia glumae) was “inactive”, the “inhibition zone (IZ)” value [1] was “inactive” and the Activity (Pseudomonas fuscovaginae) was “inactive”. For the same molecule, the “inhibition zone (IZ)” value [3] was “inactive”.
Work on `CC1(C)S[C@@H]2[C@H](NC(=O)[C@H](N)c3ccccc3)C(=O)N2[C@H]1C(=O)O` [AMPICILLIN] yielded a zone of inhibition at 5700 µM [6] of 52 mm.
For `C=C[C@]1(C)C=C2[C@@H](OC(C)=O)[C@@]3(O)OC(=O)[C@@]4(CCCC(C)(C)[C@H]34)[C@@]2(O)CC1`, the Activity (Burkholderia glumae) was “inactive”, the Activity (Pseudomonas fuscovaginae) was “inactive” and the “inhibition zone (IZ)” value [7] was “inactive”. For the same molecule, the “inhibition zone (IZ)” value [8] was “inactive”.
In the case of `CC[C@]1(C)C=C2C(=O)[C@@]3(O)OC(=O)[C@@]4(CCCC(C)(C)[C@H]34)[C@@]2(O)CC1`, the Activity (Burkholderia glumae) is reported as “inactive”, the zone of inhibition at 6000 µM [1] is reported as 11.6 mm and the Activity (Pseudomonas fuscovaginae) is reported as “inactive”. The “growth inhibition (GI)” value [9] was 22.3%, the Activity [2] was “Active” and the “inhibition zone (IZ)” value [3] was “inactive”.
In the case of `C=C[C@@]1(C)CC[C@@]2(O)C(=C1C)C(=O)C(=O)[C@H]1C(C)(C)CCC[C@@]12C(=O)OC`, the Activity (Burkholderia glumae) is reported as “inactive”, the “inhibition zone (IZ)” value [10] is reported as “inactive” and the Activity (Pseudomonas fuscovaginae) is reported as “inactive”. The “inhibition zone (IZ)” value [11] was “inactive”.
`C=C[C@]1(C)C=C2C3(CO3)C(=O)[C@H]3C(C)(C)CCC[C@]3(C(=O)OC)[C@@]2(OC)CC1` (some centres undefined) was tested, and the Activity (Burkholderia glumae) was “inactive”, the Activity (Pseudomonas fuscovaginae) was “inactive” and the “inhibition zone (IZ)” value [4] was “inactive”. The “inhibition zone (IZ)” value [5] was “inactive”.
In the case of `C=C[C@]1(C)C=C2C(=O)[C@@]3(OC(C)=O)OC(=O)[C@@]4(CCCC(C)(C)[C@H]34)[C@@]2(O)CC1`, the Activity [12] is reported as “Active”, the Activity (Burkholderia glumae) is reported as “inactive” and the Activity (Pseudomonas fuscovaginae) is reported as “inactive”. For the same molecule, the “inhibition (INH)” value [13] was 39.8%, the zone of inhibition at 5200 µM ([4]; read-out: IZ) was 20.7 mm and the Activity [2] was “Active”. It also gave a zone of inhibition at 1300 µM ([5]; read-out: IZ) of 15.8 mm.
With `C=C[C@]1(C)C=C2C(=O)[C@@]3(O)OC(=O)[C@@]4(CCCC(C)(C)[C@H]34)[C@@]2(O)CC1` [SPHAEROPSIDIN A] the Activity [12] was “Active”, the zone of inhibition at 6000 µM [1] was 25.5 mm and the “growth inhibition (GI)” value [9] was 49%. The Activity [14] was “Active”, the Activity [15] was “Active” and the zone of inhibition at 1500 µM ([3]; read-out: IZ) was 18.3 mm.
In the case of `C=C[C@]1(C)C=C(C=O)[C@@]2(CC1)OC(=O)[C@H]1C(C)(C)CCC[C@@]12C(=O)O`, the Activity (Burkholderia glumae) is reported as “inactive”, the “inhibition zone (IZ)” value [1] is reported as “inactive” and the Activity (Pseudomonas fuscovaginae) is reported as “inactive”. For the same molecule, the “inhibition zone (IZ)” value [3] was “inactive”.
With `C=C[C@]1(C)C=C2[C@@H](O)C[C@H]3C(C)(C)CCC[C@]3(C(=O)O)[C@@]2(O)CC1` the Activity (Burkholderia glumae) was “inactive”, the “inhibition zone (IZ)” value [1] was “inactive” and the Activity (Pseudomonas fuscovaginae) was “inactive”. The “inhibition zone (IZ)” value [3] was “inactive”.
For `C=C[C@]1(C)C=C2C(=O)C[C@H]3C(C)(C)CCC[C@]3(C(=O)OC)[C@@]2(O)CC1`, the Activity (Burkholderia glumae) was “inactive”, the “inhibition zone (IZ)” value [1] was “inactive” and the Activity (Pseudomonas fuscovaginae) was “inactive”. For the same molecule, the “inhibition zone (IZ)” value [3] was “inactive”.
With `C=C[C@]1(C)C=C2C(=O)C[C@H]3C(C)(C)CCC[C@]3(C(=O)O)[C@@]2(O)CC1` the Activity (Burkholderia glumae) was “inactive”, the “inhibition zone (IZ)” value [1] was “inactive” and the Activity (Pseudomonas fuscovaginae) was “inactive”. The “inhibition zone (IZ)” value [3] was “inactive”.
In the case of `C=C[C@@]1(C)CCC2=C(C(=O)[C@@]3(OC(C)=O)OC(=O)[C@@]24CCCC(C)(C)[C@H]34)C1OC(C)=O` (some centres undefined), the zone of inhibition at 2000 µM [16] is reported as 15.3 mm, the “inhibition (INH)” value [17] is reported as 29.4% and the Activity (Burkholderia glumae) is reported as “inactive”. The “inhibition zone (IZ)” value [18] was “inactive”, the Activity (Pseudomonas fuscovaginae) was “inactive” and the Activity [2] was “Active”.
With `C=C[C@]1(C)C=C2[C@@H](O)C(=O)[C@H]3C(C)(C)CCC[C@]3(C(=O)OC)[C@@]2(O)CC1` the Activity (Burkholderia glumae) was “inactive”, the “inhibition zone (IZ)” value [10] was “inactive” and the Activity (Pseudomonas fuscovaginae) was “inactive”. For the same molecule, the “inhibition zone (IZ)” value [11] was “inactive”.
In the case of `C=C[C@@]1(C)CC[C@]2(O)[C@@]3(C(=O)OC)CCCC(C)(C)[C@@H]3C(=O)C(=O)[C@@]23C[C@@H]13`, the Activity (Burkholderia glumae) is reported as “inactive”, the Activity (Pseudomonas fuscovaginae) is reported as “inactive” and the “inhibition zone (IZ)” value [4] is reported as “inactive”. For the same molecule, the “inhibition zone (IZ)” value [5] was “inactive”.
In the case of `CC[C@]1(C)C=C2[C@@H](OC(C)=O)[C@@]3(O)OC(=O)[C@@]4(CCCC(C)(C)[C@H]34)[C@@]2(O)CC1`, the Activity (Burkholderia glumae) is reported as “inactive”, the Activity (Pseudomonas fuscovaginae) is reported as “inactive” and the “inhibition zone (IZ)” value [4] is reported as “inactive”. The “inhibition zone (IZ)” value [5] was “inactive”.
